In brackets after ≈: the same amount, converted by molar mass.

Tested on in one series: not listed separately
In words: Permeability of the compound at 10 uM by PAMPA. Particulars: PAMPA; read-out: permeability. It is filed as ADME. In short, it runs like this: (§1)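 Measured in triplicate within at least one experiment; values reported as mean ± standard deviation.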
Background: The PAMPA barrier holds no transporters, so it reflects passive diffusion.
Take `O=C(Nc1cccc(C(F)(F)F)c1)N(Cc1ccccc1)C1CCN(Cc2cc[nH]n2)CC1`: the Papp at 10 µM was greater than 2200 ×10⁻⁶ cm/s.
The same measure, in the same setting: the result for `Cc1cccc(CN2CCC(NC(=O)Nc3cccc(C(F)(F)F)c3)CC2)c1` reads greater than 2200 ×10⁻⁶ cm/s; that for `CCCN1CCC(N(Cc2ccncc2)C(=O)Nc2cccc(C(F)(F)F)c2)CC1`, 700 ×10⁻⁶ cm/s; that for `Cc1ccc(NC(=O)NC2CCN(Cc3ccccc3)CC2)cc1Cl`, greater than 2200 ×10⁻⁶ cm/s.
On to `CCCN1CCC(N(CC2CCCCC2)C(=O)Nc2cccc(C(F)(F)F)c2)CC1`, for which the Papp at 10 µM is greater than 2200 ×10⁻⁶ cm/s.
The same measure, in the same setting: under `O=C(Nc1cccc(C(F)(F)F)c1)N(Cc1ccccc1)C1CCNCC1` stands greater than 2200 ×10⁻⁶ cm/s; under `O=C(Nc1cccc(C(F)(F)F)c1)N(Cc1ccccc1)C1CCN(Cc2nccs2)CC1`, 310 ×10⁻⁶ cm/s.
On the same count and under the same terms, under `CCOc1cc(CN2CCC(N(Cc3ccccc3)C(=O)Nc3cccc(C(F)(F)F)c3)CC2)cc(Cl)c1O` stands 110 ×10⁻⁶ cm/s.

The same series, now with this note: pampa, 10 µM.
Regarding `O=C(Nc1cccc(C(F)(F)F)c1)NC1CCN(Cc2ccc(Cl)cc2)CC1`, the permeability is 1300 ×10⁻⁶ cm/s.
For the compound `Cc1ccccc1CN1CCC(NC(=O)Nc2cccc(C(F)(F)F)c2)CC1`, the permeability is listed as 1200 ×10⁻⁶ cm/s.
On the same count and under the same terms, under `CCCN1CCC(N(CCOC)C(=O)Nc2cccc(C(F)(F)F)c2)CC1` stands 1600 ×10⁻⁶ cm/s; under `O=C(Nc1cccc(C(F)(F)F)c1)NC1CCN(Cc2ccccc2F)CC1`, 1500 ×10⁻⁶ cm/s.
The compound `CCCN1CCC(N(CCC(C)C)C(=O)Nc2cccc(C(F)(F)F)c2)CC1` returned a permeability of 1500 ×10⁻⁶ cm/s.
The same measure, in the same setting: under `CCCN1CCC(N(CC(C)C)C(=O)Nc2cccc(C(F)(F)F)c2)CC1` stands 1900 ×10⁻⁶ cm/s; under `CCCCCN1CCC(N(Cc2ccccc2)C(=O)Nc2cccc(C(F)(F)F)c2)CC1`, 1400 ×10⁻⁶ cm/s.
Same read-out and setting: under `CCCN1CCC(N(CCC)C(=O)Nc2cccc(C(F)(F)F)c2)CC1` stands 1600 ×10⁻⁶ cm/s; under `O=C(Nc1cccc(C(F)(F)F)c1)NC1CCN(Cc2cccc(Cl)c2)CC1`, 1700 ×10⁻⁶ cm/s; under `CCCN1CCC(N(Cc2cccnc2)C(=O)Nc2cccc(C(F)(F)F)c2)CC1`, 1300 ×10⁻⁶ cm/s.
Still for that read-out and setting: the result for `O=C(Nc1ccccc1)NC1CCN(Cc2ccccc2)CC1` reads 1400 ×10⁻⁶ cm/s.

In a further series the target is DCN1-like protein 1 (Homo sapiens, UniProt Q96GG9).
Sequence of DCN1-like protein 1 (Q96GG9 whole entry): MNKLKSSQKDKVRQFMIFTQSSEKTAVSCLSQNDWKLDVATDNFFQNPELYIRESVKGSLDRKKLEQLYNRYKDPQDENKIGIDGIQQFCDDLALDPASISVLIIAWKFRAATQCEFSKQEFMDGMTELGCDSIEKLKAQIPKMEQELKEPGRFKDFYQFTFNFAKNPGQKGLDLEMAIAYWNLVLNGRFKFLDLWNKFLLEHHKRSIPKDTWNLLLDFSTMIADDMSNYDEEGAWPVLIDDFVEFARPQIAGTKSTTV
Conditions: not given
Consider `CC(=O)O[C@H]1CN(Cc2ccccc2)CC[C@@H]1NC(=O)Nc1cccc(C(F)(F)F)c1`, for which it took 12 µM to reach half-maximal inhibition (IC50).
Still for that read-out and setting: under `O=C(Nc1cccc(C(F)(F)F)c1)NC1CCN(Cc2ccc(Cl)cc2)CC1` stands 25 µM; under `Cc1ccccc1CN1CCC(NC(=O)Nc2cccc(C(F)(F)F)c2)CC1`, 4 µM; under `O=C(Nc1cccc(I)c1)NC1CCN(Cc2ccccc2)CC1`, greater than 67 µM.
The same measure, in the same setting: under `CC(C)(C)CN1CCC(N(Cc2ccccc2)C(=O)Nc2cccc(C(F)(F)F)c2)CC1` stands 0.96 µM.
For `CCCN1CCC(N(CCOC)C(=O)Nc2cccc(C(F)(F)F)c2)CC1`, half-maximal inhibition (IC50) was put at 21 µM. This IC50 lies about 22-fold higher than the previous one.
Still for that read-out and setting: the result for `O=C(Nc1cccc(C(F)(F)F)c1)NC1CCN(Cc2ccccc2F)CC1` reads 13 µM.
On the same count and under the same terms, under `CCCN1CCC(N(CCC(C)C)C(=O)Nc2cccc(C(F)(F)F)c2)CC1` stands 2.7 µM.
On the same count and under the same terms, under `Cc1cccc(NC(=O)NC2CCN(Cc3ccccc3)CC2)c1` stands 44 µM; under `CCCN1CCC(N(CC(C)C)C(=O)Nc2cccc(C(F)(F)F)c2)CC1`, 5.8 µM.
In turn, `CCCCCN1CCC(N(Cc2ccccc2)C(=O)Nc2cccc(C(F)(F)F)c2)CC1` gave a half-inhibitory concentration (IC50) of 0.66 µM.
As to `CCCN1CCC(N(CCC)C(=O)Nc2cccc(C(F)(F)F)c2)CC1`, the half-inhibitory concentration (IC50) is 10 µM. This IC50 lies about 15-fold higher than the previous one.
Take `O=C(Nc1cccc(C(F)(F)F)c1)N(Cc1ccccc1)C1CCN(Cc2cc[nH]n2)CC1`: the 50% inhibitory concentration (IC50) turned out to be 2.4 µM.
On the same count and under the same terms, under `Cc1cccc(CN2CCC(NC(=O)Nc3cccc(C(F)(F)F)c3)CC2)c1` stands 6.6 µM; under `Cc1ccc(NC(=O)NC2CCN(Cc3ccccc3)CC2)cc1Cl`, greater than 67 µM.
On the same count and under the same terms, under `CCCN1CCC(N(CC2CCCCC2)C(=O)Nc2cccc(C(F)(F)F)c2)CC1` stands 2.4 µM.
Still for that read-out and setting: the result for `O=C(Nc1cccc(C(F)(F)F)c1)N(Cc1ccccc1)C1CCNCC1` reads 21 µM; that for `COc1cccc(NC(=O)NC2CCN(Cc3ccccc3)CC2)c1`, greater than 67 µM.
Take `CSc1cccc(NC(=O)NC2CCN(Cc3ccccc3)CC2)c1`: the IC50 was greater than 67 µM.
On the same count and under the same terms, under `O=C(Nc1ccccc1)NC1CCN(Cc2ccccc2)CC1` stands greater than 67 µM.
On the same count and under the same terms, the result for `O=C(Nc1ccc2c(c1)OCO2)NC1CCN(Cc2ccccc2)CC1` reads greater than 67 µM.

The subject of another series is HCC95. As to the kind of experiment: Growth inhibition of human HCC95 cells.
Conditions: not given
The series is classed as functional, cell-based. Summed up: (§2)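 In vitro monolayer proliferation assay in BJ cells (normal fibroblasts lacking DCN1 amplification) and HCC95 cells (squamous cell carcinoma line carrying DCN1 amplification). EC50 is reported as mean ± standard deviation from at least one experiment run in triplicate. A ">" value means less than 50% growth inhibition at the highest concentration tested.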
In the case of `CCCN1CCC(N(Cc2cccnc2)C(=O)Nc2cccc(C(F)(F)F)c2)CC1`, the EC50 was greater than 23 µM.

The test system of the next series is BJ. In words: Growth inhibition of human BJ cells. It is filed as cell-based.
Conditions: not given
In short, it runs like this: as §2
`CCCN1CCC(N(Cc2cccnc2)C(=O)Nc2cccc(C(F)(F)F)c2)CC1` returned an EC50 greater than 23 µM.

Tested on in a further series: not listed separately
As to the kind of experiment: Solubility of the compound at pH 7.4 after 18 hrs by UV-spectroscopy. It is filed as physicochemical. The conditions noted are these: buffer. Summed up:
as §1
For the compound `O=C(Nc1cccc(C(F)(F)F)c1)NC1CCN(Cc2ccc(Cl)cc2)CC1`, the concentration in solution (solubility at 18 h) was 0.8 µM (≈ 0.329 µg/mL).
The same measure, in the same setting: the result for `Cc1ccccc1CN1CCC(NC(=O)Nc2cccc(C(F)(F)F)c2)CC1` reads 44 µM (≈ 17.2 µg/mL); that for `CCCN1CCC(N(CCOC)C(=O)Nc2cccc(C(F)(F)F)c2)CC1`, 64 µM (≈ 24.8 µg/mL); that for `O=C(Nc1cccc(C(F)(F)F)c1)NC1CCN(Cc2ccccc2F)CC1`, 44 µM (≈ 17.4 µg/mL).
The compound `CCCN1CCC(N(CCC(C)C)C(=O)Nc2cccc(C(F)(F)F)c2)CC1` returned a solubility at 18 h of 61 µM (≈ 24.4 µg/mL). The solubility at 18 h values of the last two compounds are within 1.5-fold of each other.
Still for that read-out and setting: under `CCCN1CCC(N(CC(C)C)C(=O)Nc2cccc(C(F)(F)F)c2)CC1` stands 96 µM (≈ 37 µg/mL); under `CCCCCN1CCC(N(Cc2ccccc2)C(=O)Nc2cccc(C(F)(F)F)c2)CC1`, 58 µM (≈ 26 µg/mL).
Regarding `CCCN1CCC(N(CCC)C(=O)Nc2cccc(C(F)(F)F)c2)CC1`, the concentration in solution (solubility at 18 h) was 61 µM (≈ 22.7 µg/mL).
Same read-out and setting: the result for `O=C(Nc1cccc(C(F)(F)F)c1)N(Cc1ccccc1)C1CCN(Cc2cc[nH]n2)CC1` reads 54 µM (≈ 24.7 µg/mL); that for `Cc1cccc(CN2CCC(NC(=O)Nc3cccc(C(F)(F)F)c3)CC2)c1`, 35 µM (≈ 13.7 µg/mL); that for `CCCN1CCC(N(Cc2ccncc2)C(=O)Nc2cccc(C(F)(F)F)c2)CC1`, 85 µM (≈ 35.7 µg/mL).
The same measure, in the same setting: under `Cc1ccc(NC(=O)NC2CCN(Cc3ccccc3)CC2)cc1Cl` stands 2.4 µM (≈ 0.859 µg/mL); under `CCCN1CCC(N(CC2CCCCC2)C(=O)Nc2cccc(C(F)(F)F)c2)CC1`, 90 µM (≈ 38.3 µg/mL); under `O=C(Nc1cccc(C(F)(F)F)c1)NC1CCN(Cc2cccc(Cl)c2)CC1`, 0.7 µM (≈ 0.288 µg/mL).
Still for that read-out and setting: under `O=C(Nc1cccc(C(F)(F)F)c1)N(Cc1ccccc1)C1CCNCC1` stands 71 µM (≈ 26.8 µg/mL); under `O=C(Nc1cccc(C(F)(F)F)c1)N(Cc1ccccc1)C1CCN(Cc2nccs2)CC1`, 6.3 µM (≈ 2.99 µg/mL).
Turning to `CCCN1CCC(N(Cc2cccnc2)C(=O)Nc2cccc(C(F)(F)F)c2)CC1`, the solubility at 18 h was less than 0.1 µM.
On the same count and under the same terms, the result for `CCOc1cc(CN2CCC(N(Cc3ccccc3)C(=O)Nc3cccc(C(F)(F)F)c3)CC2)cc(Cl)c1O` reads 0.4 µM (≈ 0.225 µg/mL); that for `O=C(Nc1ccccc1)NC1CCN(Cc2ccccc2)CC1`, 68 µM (≈ 21 µg/mL).

The IC50 is the concentration that inhibits the measured activity by half. The low end stands for higher potency, the high end for lower potency. Broadly, the EC50 is the concentration at which the effect is half-maximal. The solubility is how much of the substance goes into solution per volume.
